# Measured values published in ChEMBL document CHEMBL2062433, “Synthesis and antiviral activity of substituted bisaryl amide compounds as novel influenza virus inhibitors” (Eur J Med Chem, 2012).
# How the values were obtained:
# [1] = Cytotoxicity against MDCK cells incubated for 48 hrs by CPE method; type: cell-based, Canis lupus familiaris; settings: dog, read-out: TC50
# Summary of the method: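 MDCK cells seeded at 2.5 × 10^4 per well and grown 24 h, then exposed to various compound concentrations for 48 h at 37 °C in 5% CO2. Toxicity scored by CPE observation. TC50 calculated by Reed and Muench; values are averages of three independent assays.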
# [2] = tested on: Influenza A virus; assay: Antiviral activity against Influenza A virus (A/Guangdong-Luohu/219/2006(H1N1)) infected in MDCK cells assessed as inhibition of virus-induced cytopathic effect; type: functional, organism-based
# Summary of the method: (§1)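 Confluent MDCK monolayers infected with 100 TCID50 of virus; 2 h adsorption at 37 °C, PBS wash, then maintenance medium at 37 °C with or without serial compound concentrations. CPE scored once virus control wells reached grade 4. IC50 calculated by Reed and Muench; values are averages of three independent assays.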
# [3] = Selectivity index, ratio of TC50 for MDCK cells to IC50 for Influenza A virus (A/Guangdong-Luohu/219/2006(H1N1)); type: toxicity, cell-based; settings: dog, read-out: Selectivity Index
# Summary of the method: (§2)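 SI is TC50 divided by IC50. TC50 comes from uninfected MDCK cells after 48 h of compound exposure, scored by CPE. IC50 comes from MDCK cells infected with 100 TCID50 and scored for CPE when virus controls reached grade 4. Both values calculated by Reed and Muench.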
# [4] = tested on: Influenza B virus; assay: Antiviral activity against Influenza B virus (strain B/Jifang/13/97) infected in MDCK cells assessed as inhibition of virus-induced cytopathic effect; type: functional, organism-based
# [5] = tested on: Influenza A virus; assay: Antiviral activity against Influenza A virus (A/Tianjin-Jinnan/15/2009(H1N1)) infected in MDCK cells assessed as inhibition of virus-induced cytopathic effect; type: functional, organism-based; summary of the method: as §1
# [6] = Selectivity index, ratio of TC50 for MDCK cells to IC50 for Influenza B virus (strain B/Jifang/13/97); type: toxicity, cell-based; settings: dog, read-out: Selectivity Index
# [7] = Selectivity index, ratio of TC50 for MDCK cells to IC50 for Influenza A virus (A/Tianjin-Jinnan/15/2009(H1N1)); type: toxicity, cell-based; settings: dog, read-out: Selectivity Index; summary of the method: as §2
SMILES,CC50 at 48 h [1] [µM],IC50 [2] [µM],selectivity ratio [3],IC50 [4] [µM],IC50 [5] [µM],selectivity ratio [6],selectivity ratio [7]
COc1ccc(C(=O)Nc2ccccc2)cc1NC(=O)C(C)Cl (centres undefined),200,17.3,11.6,> 22.3,> 22.3,,
COc1ccc(C(=O)Nc2ccccc2)cc1NC(=O)c1ccccc1,192,12.5,15.4,21.4,9.2,9,20.9
COc1ccc(C(=O)Nc2ccccc2)cc1NC(=O)C1CCCC1,459,37.9,12.1,> 65.7,> 65.7,,
CCC(=O)Nc1cc(C(=O)Nc2ccc(Br)cc2)ccc1OC,90.4,> 17.6,,,,,
COc1ccc(C(=O)Nc2ccccc2)cc1NC(=O)C(C)F (centres undefined),> 632,211,> 3,,,,
CCC(=O)Nc1cc(S(=O)(=O)Nc2ccccc2)ccc1OC,> 599,48.4,> 12.4,> 66.7,> 66.7,,
CC(F)C(=O)Nc1cccc(C(=O)Nc2ccccc2)c1 (centres undefined),578,144,4,,,,
CCC(=O)Nc1cc(C(=O)Nc2ccc([N+](=O)[O-])cc2)ccc1OC,307,26.3,11.7,64.8,> 21.6,4.7,
CCC(=O)Nc1cc(C(=O)N(C)c2ccccc2)ccc1OC,444,101,4.4,,,,
COc1cc(NC(=O)C(C)F)cc(C(=O)Nc2ccccc2)c1 (centres undefined),491,211,2.3,,,,
CCC(=O)Nc1cc(C(=O)Nc2ccccc2)ccc1Cl,530,153,3.5,,,,
CCC(=O)Nc1cc(C(=O)Nc2ccccn2)ccc1OC,> 669,223,> 3,,,,
COc1ccc(C(=O)Nc2ccccc2)cc1NC(C)=O,> 704,113,> 6.2,,,,
CCC(=O)Nc1cc(C(=O)Nc2ccc(C)cc2)ccc1OC,162,23.7,6.8,> 23.7,> 23.7,,
CCC(=O)Nc1cc(NC(=O)c2ccccc2)ccc1OC,387,74.5,5.2,,,,
CCC(=O)Nc1cc(C(=O)Nc2nccs2)ccc1OC,> 655,35,> 18.7,126,93.8,> 5.2,6.9
COc1ccc(C(=O)Nc2ccccc2)cc1,> 880,> 293,,,,,
NC(=O)c1ncn([C@@H]2O[C@H](CO)[C@@H](O)[C@H]2O)n1 [RIBAVIRIN],4770,8.8,542,45.5,35.3,104,135
COc1ccc(NC(=O)C(C)F)cc1C(=O)Nc1ccccc1 (centres undefined),272,> 70.2,,,,,
CCC(=O)Nc1cc(C(=O)NC2CCCCC2)ccc1OC,510,73,6.9,,,,
CCC(=O)Nc1cc(C(=O)Nc2ccccc2)ccc1OC,> 670,43,> 15.6,> 224,> 224,,
CCC(=O)Nc1cc(C(=O)NC2CCC2)ccc1OC,> 724,59,> 12.3,> 241,> 241,,
CCOC(=O)C1=C[C@@H](OC(CC)CC)[C@H](NC(C)=O)[C@@H](N)C1 [OSELTAMIVIR],3070,2,1540,,> 2440,,
CCC(=O)Nc1cc(C(=O)Nc2cccc(SC)c2)ccc1OC,324,> 63,,,,,
COc1ccc(C(=O)N(C)c2ccccc2)cc1NC(=O)C(C)C,492,117,4.2,,,,
COc1c(NC(=O)C(C)F)cccc1C(=O)Nc1ccccc1 (centres undefined),> 632,> 211,,,,,
CCC(=O)Oc1cc(C(=O)Nc2ccccc2)ccc1OC,518,173,3,,,,
CCC(=O)Nc1cc(C(=O)Nc2cccc(Cl)c2)ccc1OC,602,> 66.9,,,,,
CCC(=O)Nc1cc(C(=O)Oc2ccccc2)ccc1OC,464,223,2.1,,,,
